Assay results: ChEMBL document CHEMBL1817571, “Design and synthesis of new prostaglandin D₂ receptor antagonists” (Bioorg Med Chem, 2011)

Key:
[1] = biological target: T1, Prostaglandin D2 receptor (Mus musculus, UniProt P70263); assay: Antagonist activity at mouse prostanoid DP receptor expressed in CHO cells assessed as inhibition of PGD2-induced intracellular cAMP production; format: functional, cell-based
T1 sequence (P70263 whole entry): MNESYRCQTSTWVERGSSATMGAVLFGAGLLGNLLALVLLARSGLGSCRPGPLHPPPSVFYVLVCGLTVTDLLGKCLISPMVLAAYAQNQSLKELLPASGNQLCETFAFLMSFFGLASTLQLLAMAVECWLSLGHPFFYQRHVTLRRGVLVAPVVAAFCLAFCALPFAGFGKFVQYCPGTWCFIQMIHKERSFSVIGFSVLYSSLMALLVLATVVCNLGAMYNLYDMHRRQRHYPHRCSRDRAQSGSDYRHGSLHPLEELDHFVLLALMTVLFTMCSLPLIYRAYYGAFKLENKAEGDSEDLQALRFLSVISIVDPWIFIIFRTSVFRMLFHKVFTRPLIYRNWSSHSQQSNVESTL
Method in brief: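 CHO-mDP cells were seeded at 1×10^5 cells/well and grown 2 days. They were preincubated about 10 min at 37 °C in MEM with 2 µM diclofenac, then about 10 min in MEM with 0.1% BSA, 1 mM IBMX and 2 µM diclofenac. Test compounds at various concentrations plus 10 nM PGD2 were then added for 10 min at 37 °C. Reactions were stopped with 10% TCA, extracted with tri-n-octylamine/chloroform, and cAMP was measured by EIA.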

[2] = biological target: T1, Prostaglandin D2 receptor; assay: Displacement of [3H]PGD2 from mouse prostanoid DP receptor expressed in CHO cells after 20 mins by liquid scintillation counting
[3] = biological target: Prostaglandin E2 receptor EP2 subtype (Mus musculus, UniProt Q62053); assay: Displacement of [3H]PGE2 from mouse prostaglandin EP2 receptor expressed in CHO cells after 60 mins by liquid scintillation counting; format: cell-based
Sequence of Prostaglandin E2 receptor EP2 subtype (Q62053 whole entry): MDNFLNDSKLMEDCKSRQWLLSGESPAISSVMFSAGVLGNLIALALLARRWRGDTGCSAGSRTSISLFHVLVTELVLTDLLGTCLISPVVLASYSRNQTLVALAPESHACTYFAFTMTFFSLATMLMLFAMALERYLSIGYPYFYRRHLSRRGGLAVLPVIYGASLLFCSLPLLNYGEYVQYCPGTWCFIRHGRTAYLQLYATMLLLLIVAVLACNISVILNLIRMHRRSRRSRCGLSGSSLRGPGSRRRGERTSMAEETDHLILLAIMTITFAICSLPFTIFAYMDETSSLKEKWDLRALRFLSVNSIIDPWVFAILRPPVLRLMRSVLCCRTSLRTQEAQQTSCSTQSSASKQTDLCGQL
Method in brief: (§1)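 Membranes came from CHO cells stably expressing mEP1, EP2, EP3 or EP4. They were incubated with 2.5 nM [3H]PGE2 and graded test concentrations in 10 mM KH2PO4–KOH (1 mM EDTA, 10 mM MgCl2, 100 mM NaCl, pH 6.0) at room temperature, 20 min for EP1 and 60 min for EP2–4. Reactions were filtered on GF/B, washed with ice-cold buffer, and counted by scintillation. IC50 came by regression, with Ki via Cheng–Prusoff.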

[4] = biological target: T2, Prostaglandin E2 receptor EP3 subtype (Mus musculus, UniProt P30557); assay: Displacement of [3H]PGE2 from mouse prostaglandin EP3alpha receptor expressed in CHO cells after 60 mins by liquid scintillation counting; format: cell-based; method in brief: as §1
T2 sequence (P30557 whole entry): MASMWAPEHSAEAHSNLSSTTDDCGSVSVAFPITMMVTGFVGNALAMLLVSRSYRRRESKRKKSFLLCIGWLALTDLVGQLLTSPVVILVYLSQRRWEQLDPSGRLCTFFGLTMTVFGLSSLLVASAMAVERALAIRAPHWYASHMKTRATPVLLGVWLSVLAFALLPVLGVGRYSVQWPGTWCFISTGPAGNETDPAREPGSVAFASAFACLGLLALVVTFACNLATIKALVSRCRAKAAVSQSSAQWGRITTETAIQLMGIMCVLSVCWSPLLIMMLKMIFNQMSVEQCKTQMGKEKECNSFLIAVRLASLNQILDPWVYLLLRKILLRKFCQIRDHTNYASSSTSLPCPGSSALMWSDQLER

[5] = biological target: Prostaglandin E2 receptor EP4 subtype (Mus musculus, UniProt P32240); assay: Displacement of [3H]PGE2 from mouse prostaglandin EP4 receptor expressed in CHO cells after 60 mins by liquid scintillation counting; format: cell-based; method in brief: as §1
Sequence of Prostaglandin E2 receptor EP4 subtype (P32240 whole entry): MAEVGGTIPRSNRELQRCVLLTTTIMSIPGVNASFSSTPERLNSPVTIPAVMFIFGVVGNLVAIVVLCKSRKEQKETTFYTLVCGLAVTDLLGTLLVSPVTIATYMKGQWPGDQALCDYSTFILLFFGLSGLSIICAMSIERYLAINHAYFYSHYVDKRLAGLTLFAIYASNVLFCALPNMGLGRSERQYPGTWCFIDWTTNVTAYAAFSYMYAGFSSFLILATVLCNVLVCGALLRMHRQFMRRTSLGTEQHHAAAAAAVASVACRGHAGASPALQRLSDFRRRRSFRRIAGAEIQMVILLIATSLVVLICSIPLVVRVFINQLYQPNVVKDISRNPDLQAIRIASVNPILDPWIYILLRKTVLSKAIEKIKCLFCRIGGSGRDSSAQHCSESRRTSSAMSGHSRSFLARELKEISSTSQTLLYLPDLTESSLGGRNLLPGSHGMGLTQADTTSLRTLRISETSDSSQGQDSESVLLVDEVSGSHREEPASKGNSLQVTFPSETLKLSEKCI

[6] = biological target: Prostaglandin F2-alpha receptor (Mus musculus, UniProt P43117); assay: Displacement of [3H]PGF2alpha from mouse prostanoid FP receptor expressed in CHO cells after 60 mins by liquid scintillation counting; format: cell-based
Sequence of Prostaglandin F2-alpha receptor (P43117 whole entry): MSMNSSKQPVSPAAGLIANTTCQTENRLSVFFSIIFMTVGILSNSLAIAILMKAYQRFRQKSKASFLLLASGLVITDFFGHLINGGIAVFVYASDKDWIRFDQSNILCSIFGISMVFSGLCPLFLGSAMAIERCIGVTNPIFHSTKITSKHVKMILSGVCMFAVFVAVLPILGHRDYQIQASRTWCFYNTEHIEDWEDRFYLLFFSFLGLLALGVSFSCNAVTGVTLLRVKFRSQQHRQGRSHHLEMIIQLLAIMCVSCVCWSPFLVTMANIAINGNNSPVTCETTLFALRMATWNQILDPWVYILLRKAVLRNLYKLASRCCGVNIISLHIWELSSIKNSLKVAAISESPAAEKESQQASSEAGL
Method in brief: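 CHO-mFP membranes were incubated with 2.5 nM [3H]PGF2α and varied test concentrations in 10 mM KH2PO4–KOH, 1 mM EDTA, 10 mM MgCl2, 100 mM NaCl, pH 6.0, for 60 min at room temperature. Samples were then filtered on GF/B, washed with ice-cold phosphate/NaCl buffer, and counted by scintillation. IC50 came from the regression curve, and Ki = IC50/(1+[L]/Kd).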

[7] = biological target: T3, Prostaglandin E2 receptor EP1 subtype (Mus musculus, UniProt P35375); assay: Displacement of [3H]PGE2 from mouse prostaglandin EP1 receptor expressed in CHO cells after 20 mins by liquid scintillation counting
T3 sequence (P35375 whole entry): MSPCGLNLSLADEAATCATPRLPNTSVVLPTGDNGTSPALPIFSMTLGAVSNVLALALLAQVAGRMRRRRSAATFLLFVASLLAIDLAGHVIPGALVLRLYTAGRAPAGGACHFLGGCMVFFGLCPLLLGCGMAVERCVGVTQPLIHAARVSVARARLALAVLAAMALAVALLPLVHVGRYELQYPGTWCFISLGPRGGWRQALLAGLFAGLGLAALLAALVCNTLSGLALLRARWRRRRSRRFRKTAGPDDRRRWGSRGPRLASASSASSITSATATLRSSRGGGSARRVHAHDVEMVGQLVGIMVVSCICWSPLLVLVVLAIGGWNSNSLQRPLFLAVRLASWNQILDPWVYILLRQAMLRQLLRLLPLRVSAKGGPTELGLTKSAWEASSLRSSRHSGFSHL

Prostacyclin receptor = Prostacyclin receptor (Homo sapiens, UniProt P43119); assay: Displacement of [3H]Iloprost from human prostanoid IP receptor expressed in CHO cells after 30 mins by liquid scintillation counting
Sequence of Prostacyclin receptor (P43119 whole entry): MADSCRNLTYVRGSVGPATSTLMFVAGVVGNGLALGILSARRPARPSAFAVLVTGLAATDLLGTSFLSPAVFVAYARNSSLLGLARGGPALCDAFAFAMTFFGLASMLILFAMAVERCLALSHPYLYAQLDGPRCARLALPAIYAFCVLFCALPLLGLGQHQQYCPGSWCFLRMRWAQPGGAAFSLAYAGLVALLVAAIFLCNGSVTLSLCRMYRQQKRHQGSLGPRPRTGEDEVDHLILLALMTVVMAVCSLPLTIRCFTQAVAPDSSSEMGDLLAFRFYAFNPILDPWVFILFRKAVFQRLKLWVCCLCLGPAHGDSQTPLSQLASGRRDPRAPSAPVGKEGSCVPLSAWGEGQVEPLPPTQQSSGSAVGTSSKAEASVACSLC

Thromboxane A2 receptor = biological target: T4, Thromboxane A2 receptor (Homo sapiens, UniProt P21731); assay: Displacement of [3H]-SQ29548 from human prostanoid TP receptor expressed in CHO cells after 30 mins by liquid scintillation counting
T4 sequence (P21731 whole entry): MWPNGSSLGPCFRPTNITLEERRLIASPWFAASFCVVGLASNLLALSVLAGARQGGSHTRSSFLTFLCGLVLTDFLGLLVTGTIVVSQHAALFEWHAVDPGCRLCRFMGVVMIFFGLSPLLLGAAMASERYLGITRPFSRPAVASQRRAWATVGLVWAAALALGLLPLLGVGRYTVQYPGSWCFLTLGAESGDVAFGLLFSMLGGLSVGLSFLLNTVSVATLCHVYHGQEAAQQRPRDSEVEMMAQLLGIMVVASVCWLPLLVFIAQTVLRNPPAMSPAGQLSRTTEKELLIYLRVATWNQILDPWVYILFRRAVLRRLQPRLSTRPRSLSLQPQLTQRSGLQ

[8] = biological target: T3, Prostaglandin E2 receptor EP1 subtype; assay: Displacement of [3H]PGE2 from mouse prostaglandin EP1 receptor expressed in CHO cells after 60 mins by liquid scintillation counting; format: cell-based
[9] = AUC (infinity) in rat at 1 mg/kg, iv; format: ADME, organism-based; set-up: time infinity, dose 1 mg/kg, route intravenous; conditions: plasma
Method in brief: (§2)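 Fasted male rats (n = 3) received 1 mg/kg iv or 10 mg/kg po. Jugular vein blood was drawn with a heparinized syringe at pre-dose and 2 (iv only), 5, 15 and 30 min, and 1, 2, 4, 6 and 8 h. Plasma was obtained by centrifugation at 4 °C and stored at −80 °C. AUC, Cmax, T1/2, Vss and CL came from the plasma concentration–time course. BA was derived from dose-normalized AUCpo/AUCiv.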

[10] = AUC (infinity) in rat at 10 mg/kg, po; format: ADME, organism-based; set-up: time infinity, dose 10 mg/kg, route oral; conditions: plasma; method in brief: as §2
[11] = Total clearance in rat at 1 mg/kg, iv; format: ADME, organism-based; set-up: dose 1 mg/kg, route intravenous; conditions: in vivo; method in brief: as §2
[12] = Cmax in rat at 10 mg/kg, po; format: ADME, organism-based; set-up: dose 10 mg/kg, route oral; conditions: in vivo; method in brief: as §2
[13] = Half life in rat at 1 mg/kg, iv; format: ADME, organism-based; set-up: dose 1 mg/kg, route intravenous; conditions: in vivo; method in brief: as §2
[14] = Half life in rat at 10 mg/kg, po; format: ADME, organism-based; set-up: dose 10 mg/kg, route oral; conditions: in vivo; method in brief: as §2
[15] = Volume of distribution at steady state in rat at 1 mg/kg, iv; format: ADME, organism-based; set-up: dose 1 mg/kg, route intravenous; conditions: in vivo, read-out: Vdss; method in brief: as §2
[16] = Oral bioavailability in rat at 10 mg/kg; format: ADME, organism-based; conditions: in vivo; method in brief: as §2

| SMILES | IC50 [1] [µM] | Ki [2] [µM] | also measured |
| --- | --- | --- | --- |
| COc1ccc(NC(=O)c2ccc(OC[C@@H]3CN(C)c4ccccc4O3)cc2C)cc1CC(=O)O | 0.02 | 0.024 | – |
| Cc1ccc(CC(=O)O)cc1NC(=O)c1ccc(OC[C@@H]2CN(C)c3ccccc3O2)cc1Cl | 0.006 | 0.026 | – |
| CN1C[C@@H](COc2ccc(C(=O)Nc3cc(CC(=O)O)ccc3F)c(Cl)c2)Oc2ccccc21 | 0.0074 | 0.017 | Ki [8]: > 10 µM; Ki [3]: 0.022 µM; Ki [4]: > 10 µM; Ki [5]: > 10 µM; Ki [6]: > 10 µM; Ki (Prostacyclin receptor): > 10 µM; Ki (Thromboxane A2 receptor): > 10 µM |
| CN1C[C@@H](COc2ccc(C(=O)Nc3ccc(F)c(CC(=O)O)c3)c(Cl)c2)Oc2ccccc21 | 0.05 | 0.025 | – |
| COc1ccc(NC(=O)c2ccc(OC[C@@H]3CN(C)c4ccccc4O3)cc2Cl)cc1CC(=O)O | 0.041 | 0.036 | – |
| Cc1cc2c(CC(=O)O)cccc2n1C(=O)c1ccc(OC[C@@H]2CN(C)c3ccccc3O2)cc1 | – | – | AUC(0-inf) [9]: 7200 ng·h/mL; AUC(0-inf) [10]: 24300 ng·h/mL; clearance [11]: 2.4 mL/min/kg; Cmax [12]: 3500 ng/mL; half-life [13]: 9.8 h; half-life [14]: 5.4 h; Vd [15]: 1.8 L/kg; bioavailability [16]: 34% |

Continued, in another order:

| IC50 [1] [µM] | Ki [2] [µM] | SMILES | also measured |
| --- | --- | --- | --- |
| 0.0018 | 0.019 | Cc1cc(OC[C@@H]2CN(C)c3ccccc3O2)ccc1C(=O)Nc1cc(CC(=O)O)ccc1F | – |
| 0.0056 | 0.0074 | Cc1cc(OC[C@@H]2CN(C)c3ccccc3O2)ccc1C(=O)Nc1cc(F)cc(CC(=O)O)c1 | – |
| 0.0012 | 0.015 | Cc1cc(OC[C@@H]2CN(C)c3ccccc3O2)ccc1C(=O)Nc1ccc(F)c(CC(=O)O)c1 | – |
| 0.0054 | 0.012 | Cc1cc(CC(=O)O)cc(NC(=O)c2ccc(OC[C@@H]3CN(C)c4ccccc4O3)cc2Cl)c1 | – |
| 0.0039 | 0.017 | Cc1ccc(NC(=O)c2ccc(OC[C@@H]3CN(C)c4ccccc4O3)cc2Cl)cc1CC(=O)O | – |
| 0.0043 | 0.013 | CN1C[C@@H](COc2ccc(C(=O)Nc3cc(CC(=O)O)ccc3Cl)c(Cl)c2)Oc2ccccc21 | Ki [3]: 0.044 µM; Ki [4]: > 10 µM; Ki [5]: > 10 µM; Ki [6]: > 10 µM; Ki [7]: 6.6 µM; Ki (Prostacyclin receptor): 1.6 µM; Ki (Thromboxane A2 receptor): > 10 µM |
